Results: ChEMBL document CHEMBL1124503, “The role of position 4 in angiotensin II antagonism: a structure-activity study” (J Med Chem, 1989)
*1 amine or outer side, *2 acyl side, *3 side chain or, on linkers, in order; H or OH if unused. Where a SMILES comes first, the peptide text is derived from it. [ ]: non-standard residue; d: D form. Phe(4-SO2NH2) = N[C@@H](Cc1ccc(S(N)(=O)=O)cc1)C(=O)O; Phe(4-NO2) = N[C@@H](Cc1ccc([N+](=O)[O-])cc1)C(=O)O; Phe(4-SO3H) = N[C@@H](Cc1ccc(S(=O)(=O)O)cc1)C(=O)O; X2 = CC(=O)NCSc1ccc(C[C@H](N[*:1])C(=O)[*:2])cc1; Phe(4-B(OH)2) = N[C@@H](Cc1ccc(B(O)O)cc1)C(=O)O; Phe(4-Cl) = N[C@@H](Cc1ccc(Cl)cc1)C(=O)O; X1 = O=C([C@H](Cc1ccc(S)cc1)N[*:1])[*:2]; Phe(4-NH2) = Nc1ccc(C[C@H](N)C(=O)O)cc1; Phe(4-F) = N[C@@H](Cc1ccc(F)cc1)C(=O)O; Sar = CNCC(=O)O

Columns and labels:
[1] = organism: Oryctolagus cuniculus; test: Antagonist activity pA2, was measured in the in vitro rabbit aorta strip assay; type: functional; conditions: read-out: pA2 (converted)
Summary of the method: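 Isolated rabbit aorta strip (method of Rioux et al.); pA2 against the ANG II dose-response curve, determined at low antagonist doses within the competitive-inhibition range.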

[2] = biological target: Angiotensin II receptor (Rattus norvegicus) (UniProt P29089+P25095+P35351); test: In vivo blood pressure increase produced by a 1 ug bolus i.v.; type: functional, organism-based
Summary of the method: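 Rat blood pressure assay (Regoli et al.); agonist activity read as the mmHg rise in blood pressure after a 1 μg intravenous bolus of compound.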

[3] = test system: Rattus norvegicus; test: Residual ANG II-like antagonist activity, ID50 was measured in vivo, in the rat blood pressure assay; type: functional
[4] = test system: Angiotensin II receptor (Oryctolagus cuniculus); test: Angiotensin II-like agonist activity, measured in the in vitro rabbit aorta strip assay
[5] = organism: Rattus norvegicus; test: Antagonist activity pA2, was measured in the in vitro rat uterus strip assay; type: functional; conditions: read-out: pA2 (converted)

Molecule	Activity [4]	Kb [1]	Blood pressure [2]	ID50 [3]	Kb [5]
CC[C@H](C)[C@H](NC(=O)[C@H](Cc1ccc(O)cc1)NC(=O)[C@@H](NC(=O)[C@H](CCCN=C(N)N)NC(=O)CNC)C(C)C)C(=O)N[C@@H](Cc1c[nH]cn1)C(=O)N1CCC[C@H]1C(=O)N[C@H](Cc1ccccc1)C(=O)O	–	1 nM	10 mmHg	12.5 ng min-1 rat-1	–
CC[C@H](C)[C@H](NC(=O)[C@@H]1CCCN1C(=O)[C@H](Cc1c[nH]cn1)NC(=O)[C@@H](NC(=O)[C@H](Cc1ccc(O)cc1)NC(=O)[C@@H](NC(=O)[C@H](CCCN=C(N)N)NC(=O)[C@@H](N)CC(=O)O)C(C)C)[C@@H](C)CC)C(=O)O	–	–	–	–	5.01 nM
CC[C@H](C)[C@H](NC(=O)[C@H](Cc1ccc(F)cc1)NC(=O)[C@@H](NC(=O)[C@H](CCCN=C(N)N)NC(=O)CNC)C(C)C)C(=O)N[C@@H](Cc1c[nH]cn1)C(=O)N1CCC[C@H]1C(=O)N[C@@H](Cc1ccccc1)C(=O)O	0%	31.6 nM	22 mmHg	150 ng min-1 rat-1	–
CC[C@H](C)[C@H](NC(=O)[C@H](Cc1ccc(O)cc1)NC(=O)[C@@H](NC(=O)[C@H](CCCN=C(N)N)NC(=O)CNC)C(C)C)C(=O)N[C@@H](Cc1c[nH]cn1)C(=O)N1CCC[C@H]1C(=O)N[C@@H](Cc1ccccc1)C(=O)O	–	–	50 mmHg	–	–
CC[C@H](C)[C@H](NC(=O)[C@H](Cc1ccc(F)cc1)NC(=O)[C@@H](NC(=O)[C@H](CCCN=C(N)N)NC(=O)[C@@H](N)CC(=O)O)C(C)C)C(=O)N[C@@H](Cc1c[nH]cn1)C(=O)N1CCC[C@H]1C(=O)N[C@@H](Cc1ccccc1)C(=O)O (H-DRV[Phe(4-F)]IHPF-OH)	–	–	–	–	501 nM
CC[C@H](C)[C@H](NC(=O)[C@H](Cc1ccccc1)NC(=O)[C@@H](NC(=O)[C@H](CCCN=C(N)N)NC(=O)CNC)C(C)C)C(=O)N[C@@H](Cc1c[nH]cn1)C(=O)N1CCC[C@H]1C(=O)N[C@@H](Cc1ccccc1)C(=O)O (H-[Sar]RVFIHPF-OH)	22%	12.6 nM	–	–	–
CC[C@H](C)[C@H](NC(=O)[C@@H]1CCCN1C(=O)[C@H](Cc1c[nH]cn1)NC(=O)[C@@H](NC(=O)[C@H](Cc1ccccc1)NC(=O)[C@@H](NC(=O)[C@H](CCCN=C(N)N)NC(=O)CNC)C(C)C)[C@@H](C)CC)C(=O)O (H-[Sar]RVFIHPI-OH)	0%	3.16 nM	2.7 mmHg	80 ng min-1 rat-1	–
CC[C@H](C)[C@H](NC(=O)[C@H](Cc1ccc(Cl)cc1)NC(=O)[C@@H](NC(=O)[C@H](CCCN=C(N)N)NC(=O)CNC)C(C)C)C(=O)N[C@@H](Cc1c[nH]cn1)C(=O)N1CCC[C@H]1C(=O)N[C@@H](Cc1ccccc1)C(=O)O (H-[Sar]RV[Phe(4-Cl)]IHPF-OH)	0%	31.6 nM	5.5 mmHg	30 ng min-1 rat-1	–
CC[C@H](C)[C@H](NC(=O)[C@@H]1CCCN1C(=O)[C@H](Cc1c[nH]cn1)NC(=O)[C@@H](NC(=O)[C@H](Cc1ccc(Cl)cc1)NC(=O)[C@@H](NC(=O)[C@H](CCCN=C(N)N)NC(=O)CNC)C(C)C)[C@@H](C)CC)C(=O)O (H-[Sar]RV[Phe(4-Cl)]IHPI-OH)	0%	> 1000 nM	2 mmHg	500 ng min-1 rat-1	–
CC[C@H](C)[C@H](NC(=O)[C@H](Cc1ccc(N)cc1)NC(=O)[C@@H](NC(=O)[C@H](CCCN=C(N)N)NC(=O)CNC)C(C)C)C(=O)N[C@@H](Cc1c[nH]cn1)C(=O)N1CCC[C@H]1C(=O)N[C@@H](Cc1ccccc1)C(=O)O (H-[Sar]RV[Phe(4-NH2)]IHPF-OH)	15%	–	–	–	–
CC[C@H](C)[C@H](NC(=O)[C@H](Cc1ccc(S(=O)(=O)O)cc1)NC(=O)[C@@H](NC(=O)[C@H](CCCN=C(N)N)NC(=O)CNC)C(C)C)C(=O)N[C@@H](Cc1c[nH]cn1)C(=O)N1CCC[C@H]1C(=O)N[C@@H](Cc1ccccc1)C(=O)O (H-[Sar]RV[Phe(4-SO3H)]IHPF-OH)	0%	> 1000 nM	–	–	–
CC[C@H](C)[C@H](NC(=O)[C@H](Cc1ccc(SCNC(C)=O)cc1)NC(=O)[C@@H](NC(=O)[C@H](CCCN=C(N)N)NC(=O)CNC)C(C)C)C(=O)N[C@@H](Cc1c[nH]cn1)C(=O)N1CCC[C@H]1C(=O)N[C@@H](Cc1ccccc1)C(=O)O (H-[Sar]RV[X2]IHPF-OH)	9%	8.13 nM	–	–	–
CC[C@H](C)[C@H](NC(=O)C1CCCN1C(=O)[C@H](Cc1c[nH]cn1)NC(=O)[C@@H](NC(=O)[C@H](Cc1ccc(O)cc1)NC(=O)[C@@H](NC(=O)[C@H](CCCN=C(N)N)NC(=O)CNC)C(C)C)[C@@H](C)CC)C(=O)O (single isomer, unassigned)	–	0.794 nM	10 mmHg	10 ng min-1 rat-1	–
H-DRVFIHPY-OH	–	–	–	–	240 nM
H-DRVYIHPC-OH	–	–	–	–	6.03 nM

More lines, main results first:

Activity [4]	Molecule	Kb [1]	Blood pressure [2]	ID50 [3]	Kb [5]
0%	CC[C@H](C)[C@H](NC(=O)[C@H](Cc1ccc(O)cc1)NC(=O)[C@@H](NC(=O)[C@H](CCCN=C(N)N)NC(=O)CNC)C(C)C)C(=O)N[C@@H](Cc1c[nH]cn1)C(=O)N1CCC[C@H]1C(=O)N[C@H](Cc1ccc(O)cc1)C(=O)O	5.62 nM	15 mmHg	20 ng min-1 rat-1	–
0%	CC[C@H](C)[C@H](NC(=O)[C@H](Cc1ccccc1)NC(=O)[C@@H](NC(=O)[C@H](CCCN=C(N)N)NC(=O)CNC)C(C)C)C(=O)N[C@@H](Cc1c[nH]cn1)C(=O)N1CCC[C@H]1C(=O)N[C@@H](Cc1ccc(O)cc1)C(=O)O	31.6 nM	5.5 mmHg	50 ng min-1 rat-1	–
0%	CC[C@H](C)[C@H](NC(=O)[C@H](Cc1ccc(OC)cc1)NC(=O)[C@@H](NC(=O)[C@H](CCCN=C(N)N)NC(=O)CNC)C(C)C)C(=O)N[C@@H](Cc1c[nH]cn1)C(=O)N1CCC[C@H]1C(=O)N[C@@H](Cc1ccccc1)C(=O)O	79.4 nM	20 mmHg	250 ng min-1 rat-1	–
0%	CC[C@H](C)[C@H](NC(=O)[C@@H]1CCCN1C(=O)[C@H](Cc1c[nH]cn1)NC(=O)[C@@H](NC(=O)[C@H](Cc1ccc(OC)cc1)NC(=O)[C@@H](NC(=O)[C@H](CCCN=C(N)N)NC(=O)CNC)C(C)C)[C@@H](C)CC)C(=O)O	79.4 nM	3 mmHg	100 ng min-1 rat-1	–
0%	CCOc1ccc(C[C@H](NC(=O)[C@@H](NC(=O)[C@H](CCCN=C(N)N)NC(=O)CNC)C(C)C)C(=O)N[C@H](C(=O)N[C@@H](Cc2c[nH]cn2)C(=O)N2CCC[C@H]2C(=O)N[C@H](C(=O)O)[C@@H](C)CC)[C@@H](C)CC)cc1	> 1000 nM	5 mmHg	>1000 ng min-1 rat-1	–
0.1%	CCOc1ccc(C[C@H](NC(=O)[C@@H](NC(=O)[C@H](CCCN=C(N)N)NC(=O)CNC)C(C)C)C(=O)N[C@H](C(=O)N[C@@H](Cc2c[nH]cn2)C(=O)N2CCC[C@H]2C(=O)N[C@@H](Cc2ccccc2)C(=O)O)[C@@H](C)CC)cc1	–	2.5 mmHg	150 ng min-1 rat-1	> 1000 nM
0%	CC[C@H](C)[C@H](NC(=O)[C@H](Cc1ccc(F)cc1)NC(=O)[C@@H](NC(=O)[C@H](CCCN=C(N)N)NC(=O)CNC)C(C)C)C(=O)N[C@@H](Cc1c[nH]cn1)C(=O)N1CCC[C@H]1C(=O)N[C@H](Cc1ccccc1)C(=O)O	141 nM	10 mmHg	50 ng min-1 rat-1	–
0%	CC[C@H](C)[C@H](NC(=O)[C@H](Cc1ccccc1)NC(=O)[C@@H](NC(=O)[C@H](CCCN=C(N)N)NC(=O)CNC)C(C)C)C(=O)N[C@@H](Cc1c[nH]cn1)C(=O)N1CCC[C@H]1C(=O)N[C@H](Cc1ccc(O)cc1)C(=O)O	100 nM	5 mmHg	30 ng min-1 rat-1	–
10%	CC[C@H](C)[C@H](NC(=O)[C@H](Cc1ccc(B(O)O)cc1)NC(=O)[C@@H](NC(=O)[C@H](CCCN=C(N)N)NC(=O)CNC)C(C)C)C(=O)N[C@@H](Cc1c[nH]cn1)C(=O)N1CCC[C@H]1C(=O)N[C@@H](Cc1ccccc1)C(=O)O (H-[Sar]RV[Phe(4-B(OH)2)]IHPF-OH)	–	–	–	–
0%	CC[C@H](C)[C@H](NC(=O)[C@@H]1CCCN1C(=O)[C@H](Cc1c[nH]cn1)NC(=O)[C@@H](NC(=O)[C@H](Cc1ccc(B(O)O)cc1)NC(=O)[C@@H](NC(=O)[C@H](CCCN=C(N)N)NC(=O)CNC)C(C)C)[C@@H](C)CC)C(=O)O (H-[Sar]RV[Phe(4-B(OH)2)]IHPI-OH)	2000 nM	0 mmHg	500 ng min-1 rat-1	–
0%	CC[C@H](C)[C@H](NC(=O)[C@@H]1CCCN1C(=O)[C@H](Cc1c[nH]cn1)NC(=O)[C@@H](NC(=O)[C@H](Cc1ccc(F)cc1)NC(=O)[C@@H](NC(=O)[C@H](CCCN=C(N)N)NC(=O)CNC)C(C)C)[C@@H](C)CC)C(=O)O (H-[Sar]RV[Phe(4-F)]IHPI-OH)	158 nM	0 mmHg	750 ng min-1 rat-1	–
0%	CC[C@H](C)[C@H](NC(=O)[C@@H]1CCCN1C(=O)[C@H](Cc1c[nH]cn1)NC(=O)[C@@H](NC(=O)[C@H](Cc1ccc([N+](=O)[O-])cc1)NC(=O)[C@@H](NC(=O)[C@H](CCCN=C(N)N)NC(=O)CNC)C(C)C)[C@@H](C)CC)C(=O)O (H-[Sar]RV[Phe(4-NO2)]IHPI-OH)	79.4 nM	5 mmHg	–	–
0.9%	CC[C@H](C)[C@H](NC(=O)[C@H](Cc1ccc(S(N)(=O)=O)cc1)NC(=O)[C@@H](NC(=O)[C@H](CCCN=C(N)N)NC(=O)CNC)C(C)C)C(=O)N[C@@H](Cc1c[nH]cn1)C(=O)N1CCC[C@H]1C(=O)N[C@@H](Cc1ccccc1)C(=O)O (H-[Sar]RV[Phe(4-SO2NH2)]IHPF-OH)	–	–	–	–
0.9%	CC[C@H](C)[C@H](NC(=O)[C@H](Cc1ccc(S)cc1)NC(=O)[C@@H](NC(=O)[C@H](CCCN=C(N)N)NC(=O)CNC)C(C)C)C(=O)N[C@@H](Cc1c[nH]cn1)C(=O)N1CCC[C@H]1C(=O)N[C@@H](Cc1ccccc1)C(=O)O (H-[Sar]RV[X1]IHPF-OH)	> 1000 nM	–	–	–
< 0.1%	H-DRVYIHPL-OH	1.66 nM	–	–	–
